From ChEMBL document CHEMBL1240433, “Design, synthesis, and antitubercular evaluation of novel series of 3-benzofuran-5-aryl-1-pyrazolyl-pyridylmethanone and 3-benzofuran-5-aryl-1-pyrazolylcarbonyl-4-oxo-naphthyridin analogs” (Eur J Med Chem, 2010)
In brackets after ≈: the same amount, converted by molar mass.

Experiments:
[1] = tested on: Mycobacterium tuberculosis; test: Antitubercular activity against Mycobacterium tuberculosis ATCC 35801 infected in CD1 mouse lung at 25 mg/kg, iv after 6 weeks; format: functional
Method in brief: (§1)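 Female CD-1 mice, 6 weeks old, six per group, were infected intravenously via the caudal vein with 10^6 to 10^7 viable organisms. Dosing at 25 mg/kg intraperitoneally began 10 days after infection. Viable counts came from serial 10-fold dilutions on 7H10 agar after incubation at 37 °C in ambient air for up to 6 weeks, compared with vehicle-treated controls.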

[2] = tested on: Mycobacterium tuberculosis; test: Antitubercular activity against Mycobacterium tuberculosis ATCC 35801 infected in CD1 mouse spleen at 25 mg/kg, iv after 6 weeks; format: functional; method in brief: as §1
[3] = tested on: Mycobacterium tuberculosis; test: Antitubercular activity against Mycobacterium tuberculosis H37Rv after 6 weeks; format: functional
Method in brief: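 Lowenstein-Jensen slope assay. DMSO stocks of 250 and 10 µg/mL were each mixed 0.8 mL into 7.2 mL L.J. medium, then inspissated at 75-80 °C for 3 days. A loopful of culture was dispersed with glass beads in sterile water by vortexing for 2 min and streaked onto the slopes. DMSO-only and drug-free media served as controls. Bacterial counts were read after 6 weeks at 37 °C.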

Vero = test: Cytotoxicity against african green monkey Vero after 72 hrs by MTT assay; format: cell-based; details: Chlorocebus sabaeus
Method in brief: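 Mammalian Vero cells were used to determine IC50. The read-out was cellular reduction of MTT to a formazan product, measured with a non-radioactive cell proliferation kit.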

Compound | log10cfu [1] | log10cfu [2] | MIC [3] | IC50 (Vero)
O=C(c1ccncc1)N1N=C(c2cc3ccccc3o2)CC1c1cccc([N+](=O)[O-])c1 (stereo not given) | 10.8 | 11.6 | 7.5 µg/mL (≈ 18.2 µM) | > 240 µM
COc1ccc(C2CC(c3cc4ccccc4o3)=NN2C(=O)c2ccncc2)c(O)c1 (stereo not given) | 6.98 | 6.52 | 3.3 µg/mL (≈ 7.98 µM) | > 191 µM
O=C(c1ccncc1)N1N=C(c2cc3ccccc3o2)CC1c1ccc(O)cc1 (stereo not given) | 7.46 | 8.2 | 4.5 µg/mL (≈ 11.7 µM) | > 200 µM
O=C(c1ccncc1)N1N=C(c2cc3ccccc3o2)CC1c1ccc(Cl)cc1 (stereo not given) | 13.8 | 12.4 | 11.5 µg/mL (≈ 28.6 µM) | > 221 µM
O=C(c1ccncc1)N1N=C(c2cc3ccccc3o2)CC1c1ccccc1Cl (stereo not given) | 12.5 | 12.2 | 10.6 µg/mL (≈ 26.4 µM) | > 211 µM
O=C(c1ccncc1)N1N=C(c2cc3ccccc3o2)CC1c1ccccc1[N+](=O)[O-] (stereo not given) | 9.5 | 10.5 | 8.2 µg/mL (≈ 19.9 µM) | > 245 µM
COc1ccc(C2CC(c3cc4ccccc4o3)=NN2C(=O)c2ccncc2)cc1 (stereo not given) | 8.6 | 9.24 | 6.8 µg/mL (≈ 17.1 µM) | > 200 µM
O=C(c1ccncc1)N1N=C(c2cc3ccccc3o2)CC1c1ccccc1 (stereo not given) | 9.4 | 10.6 | 8.5 µg/mL (≈ 23.1 µM) | > 210 µM
O=C(c1ccncc1)N1N=C(c2cc3ccccc3o2)CC1c1ccco1 (stereo not given) | 11.4 | 12.6 | 9.6 µg/mL (≈ 26.9 µM) | > 208 µM
O=C(c1ccncc1)N1N=C(c2cc3ccccc3o2)CC1/C=C/c1ccccc1 (stereo not given) | 10.8 | 11.6 | 8.6 µg/mL (≈ 21.9 µM) | > 212 µM
CCn1cc(C(=O)N2N=C(c3cc4ccccc4o3)CC2c2ccccc2O)c(=O)c2ccc(C)nc21 (stereo not given) | 4.11 | 5.36 | 1.2 µg/mL (≈ 2.44 µM) | > 158 µM
CCn1cc(C(=O)N2N=C(c3cc4ccccc4o3)CC2c2ccccc2OC)c(=O)c2ccc(C)nc21 (stereo not given) | 6.87 | 6.13 | 5.5 µg/mL (≈ 10.9 µM) | > 188 µM
CCn1cc(C(=O)N2N=C(c3cc4ccccc4o3)CC2c2ccc(N(C)C)cc2)c(=O)c2ccc(C)nc21 (stereo not given) | 4.82 | 6.53 | 9.2 µg/mL (≈ 17.7 µM) | > 207 µM
CCn1cc(C(=O)N2N=C(c3cc4ccccc4o3)CC2c2ccccc2C(=O)O)c(=O)c2ccc(C)nc21 (stereo not given) | 5.12 | 6.16 | 4.5 µg/mL (≈ 8.64 µM) | > 196 µM
CCn1cc(C(=O)N2N=C(c3cc4ccccc4o3)CC2c2cccc([N+](=O)[O-])c2)c(=O)c2ccc(C)nc21 (stereo not given) | 2.65 | 3.25 | 2.3 µg/mL (≈ 4.41 µM) | > 164 µM
CCn1cc(C(=O)N2N=C(c3cc4ccccc4o3)CC2c2ccc(OC)cc2O)c(=O)c2ccc(C)nc21 (stereo not given) | 8.42 | 9.28 | 4.2 µg/mL (≈ 8.04 µM) | > 154 µM
CCn1cc(C(=O)N2N=C(c3cc4ccccc4o3)CC2c2ccc(O)cc2)c(=O)c2ccc(C)nc21 (stereo not given) | 5.49 | 7.21 | 3.2 µg/mL (≈ 6.5 µM) | > 148 µM
CCn1cc(C(=O)N2N=C(c3cc4ccccc4o3)CC2c2ccc(Cl)cc2)c(=O)c2ccc(C)nc21 (stereo not given) | 11.52 | 12.12 | 8.3 µg/mL (≈ 16.2 µM) | > 160 µM
CCn1cc(C(=O)N2N=C(c3cc4ccccc4o3)CC2c2ccccc2Cl)c(=O)c2ccc(C)nc21 (stereo not given) | 10.85 | 10.96 | 7.8 µg/mL (≈ 15.3 µM) | > 178 µM
CCn1cc(C(=O)N2N=C(c3cc4ccccc4o3)CC2c2ccccc2[N+](=O)[O-])c(=O)c2ccc(C)nc21 (stereo not given) | 5.67 | 6.12 | 1.9 µg/mL (≈ 3.64 µM) | > 85.4 µM
O=C(c1ccncc1)N1N=C(c2cc3ccccc3o2)CC1c1ccccc1O (stereo not given) | 7.2 | 9.45 | 3.7 µg/mL (≈ 9.65 µM) | > 195 µM
COc1ccccc1C1CC(c2cc3ccccc3o2)=NN1C(=O)c1ccncc1 (stereo not given) | 9.65 | 10.6 | 6.5 µg/mL (≈ 16.4 µM) | > 202 µM
CCn1cc(C(=O)N2N=C(c3cc4ccccc4o3)CC2c2ccc(OC)cc2)c(=O)c2ccc(C)nc21 (stereo not given) | 9.32 | 10.77 | 6.3 µg/mL (≈ 12.4 µM) | > 156 µM
CCn1cc(C(=O)N2N=C(c3cc4ccccc4o3)CC2c2ccccc2)c(=O)c2ccc(C)nc21 (stereo not given) | 12.23 | 12.98 | 9.8 µg/mL (≈ 20.6 µM) | > 210 µM
CN(C)c1ccc(C2CC(c3cc4ccccc4o3)=NN2C(=O)c2ccncc2)cc1 (stereo not given) | 14.4 | 15.8 | 9.2 µg/mL (≈ 22.4 µM) | > 211 µM
O=C(O)c1ccccc1C1CC(c2cc3ccccc3o2)=NN1C(=O)c1ccncc1 (stereo not given) | 6.24 | 5.42 | 2.2 µg/mL (≈ 5.35 µM) | > 171 µM
CCn1cc(C(=O)N2N=C(c3cc4ccccc4o3)CC2c2ccco2)c(=O)c2ccc(C)nc21 (stereo not given) | 9.66 | 10.52 | 7.5 µg/mL (≈ 16.1 µM) | > 186 µM
CCn1cc(C(=O)N2N=C(c3cc4ccccc4o3)CC2/C=C/c2ccccc2)c(=O)c2ccc(C)nc21 (stereo not given) | 4.61 | 6.32 | 5.5 µg/mL (≈ 10.9 µM) | > 169 µM
NNC(=O)c1ccncc1 [ISONIAZID] | 4.62 | 5.45 | 0.32 µg/mL (≈ 2.33 µM) | > 130 µM
CO[C@H]1/C=C/O[C@@]2(C)Oc3c(C)c(O)c4c(O)c(c(/C=N/N5CCN(C)CC5)c(O)c4c3C2=O)NC(=O)/C(C)=C\C=C\[C@H](C)[C@H](O)[C@@H](C)[C@@H](O)[C@@H](C)[C@H](OC(C)=O)[C@@H]1C [RIFAMPIN] | 3.21 | 3.98 | 0.6 µg/mL (≈ 0.729 µM) | > 74.5 µM
